Our source for the pA2 and IC50 values is ChEMBL document CHEMBL1130190, “Thromboxane modulating agents. 3. 1H-imidazol-1-ylalkyl- and 3-pyridinylalkyl-substituted 3-[2-[(arylsulfonyl)amino]ethyl]benzenepropanoic acid derivatives as dual thromboxane synthase inhibitor/thromboxane receptor antagonists” (J Med Chem, 1997).

Assay [1] deals with T1, Thromboxane A2 receptor (Rattus norvegicus) (UniProt P34978).
T1 sequence (whole entry): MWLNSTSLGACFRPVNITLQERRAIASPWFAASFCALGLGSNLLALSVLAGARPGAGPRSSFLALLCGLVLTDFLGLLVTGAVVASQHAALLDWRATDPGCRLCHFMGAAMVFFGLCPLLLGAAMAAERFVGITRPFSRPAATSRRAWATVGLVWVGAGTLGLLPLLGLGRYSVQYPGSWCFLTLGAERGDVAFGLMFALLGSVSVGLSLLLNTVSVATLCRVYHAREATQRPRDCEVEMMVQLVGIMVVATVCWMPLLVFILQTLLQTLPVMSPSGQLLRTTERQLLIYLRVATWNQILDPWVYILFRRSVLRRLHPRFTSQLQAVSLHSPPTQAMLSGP
In words: Antagonist activity against TXA2 receptor measured by inhibition of U-46,619-induced contractions of rat aorta. The format is functional, tissue-based. The essentials:
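Spirally cut rat aortic strips held under 1 g resting tension for isometric recording in Krebs-bicarbonate at 37 °C, oxygenated, equilibrated 2 h. Primed with U46619 for 10 min, washed, and rested 1 h. Cumulative U46619 (1–100 nM) contraction curves were run before and after 15 min compound exposure (1 h for footnoted entries) at several concentrations. Antagonism was derived from the shifted curves.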

For a further assay, the target named is T2, Thromboxane-A synthase (Homo sapiens, UniProt P24557).
T2 sequence (P24557 whole entry): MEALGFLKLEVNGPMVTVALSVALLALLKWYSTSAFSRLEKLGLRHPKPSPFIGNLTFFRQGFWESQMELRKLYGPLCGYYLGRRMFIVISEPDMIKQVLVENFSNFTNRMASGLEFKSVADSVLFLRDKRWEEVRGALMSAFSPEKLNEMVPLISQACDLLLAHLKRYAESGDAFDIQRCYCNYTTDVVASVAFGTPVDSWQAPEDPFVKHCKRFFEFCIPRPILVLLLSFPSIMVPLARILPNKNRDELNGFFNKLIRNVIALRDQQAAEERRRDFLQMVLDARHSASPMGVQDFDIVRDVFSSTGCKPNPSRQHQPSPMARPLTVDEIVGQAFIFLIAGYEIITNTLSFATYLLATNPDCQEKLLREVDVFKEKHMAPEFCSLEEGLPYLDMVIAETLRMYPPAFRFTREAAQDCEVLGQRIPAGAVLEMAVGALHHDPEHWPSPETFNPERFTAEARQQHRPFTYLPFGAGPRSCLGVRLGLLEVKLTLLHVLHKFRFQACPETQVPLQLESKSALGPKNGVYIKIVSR
In words: Activity against human platelet microsome Thromboxane synthase.

As to `Cc1c(Cc2cccnc2)c2cc(CCC(=O)O)ccc2n1CCNS(=O)(=O)c1ccc(F)cc1`, the pA2 in assay [1] worked out at 9.16. Regarding `O=C(O)CCc1cc(CCNS(=O)(=O)c2ccccc2)cc(Cn2ccnc2)c1`, the pA2 in assay [1] stood at 7.89. Further, on Thromboxane-A synthase, the IC50 turned out to be 18 nM.

In assay [1], `Cc1c(Cn2ccnc2)c2cc(CCC(=O)O)ccc2n1CCNS(=O)(=O)c1ccc(F)cc1` displayed a pA2 of 8.8. As for `O=C(O)CCc1cc(CCNS(=O)(=O)c2ccc(Cl)cc2)cc(Cn2ccnc2)c1`, the pA2 in assay [1] turned out to be 8.54. Half-maximal inhibition against Thromboxane-A synthase (IC50) required 38 nM. In turn, `O=C(O)CCc1cc(CCNS(=O)(=O)N2CCCCC2)cc(Cc2cccnc2)c1` gave a pA2 in assay [1] of 7.81. The compound also yielded an IC50 at Thromboxane-A synthase of 43 nM.

For the compound `CCCS(=O)(=O)NCCc1cc(CCC(=O)O)cc(Cc2cccnc2)c1`, the pA2 in assay [1] was determined as 7.71. This compound displayed a concentration for half-maximal inhibition (IC50) against Thromboxane-A synthase of 29 nM. On to `O=C(O)CCc1cc(CCNS(=O)(=O)c2ccc(Br)cc2)cc(Cc2cccnc2)c1`, for which the pA2 in assay [1] is 9.44.

Take `O=C(O)CCc1cccc(CCNS(=O)(=O)c2ccc(Cl)cc2)c1`: the pA2 in assay [1] was found to be 8.71.

Consider `O=C(O)CCc1cc(CCNS(=O)(=O)c2ccccc2)cc(Oc2cccnc2)c1`, for which, in assay [1], the pA2 is 9.06. The compound `O=C(O)CCc1cc(CCNC(=O)c2ccccc2)cc(Cc2cccnc2)c1` displayed a pA2 in assay [1] of 7.96. The IC50 against Thromboxane-A synthase stood at 22 nM. For `CCN(CC)S(=O)(=O)NCCc1cc(CCC(=O)O)cc(Cc2cccnc2)c1`, the pA2 in assay [1] is 7.43. On Thromboxane-A synthase, this compound had a half-maximal inhibitory concentration (IC50) of 29 nM. For `CC(O)(c1cccnc1)c1cc(CCNS(=O)(=O)c2ccc(Cl)cc2)cc(CCC(=O)O)c1` (configuration not stated), the pA2 in assay [1] is 9.07.

In the case of `O=C(O)CCc1cc(CCNS(=O)(=O)N2CCCC2)cc(Cc2cccnc2)c1`, in assay [1], the pA2 stood at 8. This compound also came in with an IC50 at Thromboxane-A synthase of 22 nM.

Take `O=C(O)CCc1cc(CCNS(=O)(=O)c2ccccc2)cc(Cc2cccnc2)c1`: in assay [1], the pA2 amounted to 8.8. Also, the IC50 against Thromboxane-A synthase was determined as 45 nM. Taken in the same sequence, the figures for `O=C(O)CCc1cc(CCS(=O)(=O)c2ccccc2)cc(Cc2cccnc2)c1` were below 6 and 48 nM. In assay [1], `O=C(O)CCc1cc(CCNS(=O)(=O)C2CCCCC2)cc(Cc2cccnc2)c1` registered a pA2 of 7.81. Also, 43 nM corresponded to half-maximal inhibition against Thromboxane-A synthase (IC50). Compound `O=C(O)COc1ccc(CCNS(=O)(=O)c2ccccc2)cc1` displayed a pA2 in assay [1] of 7.09. Regarding `Cc1ccc(S(=O)(=O)NCCc2cc(CCC(=O)O)cc(Cc3cccnc3)c2)cc1`, in assay [1], the pA2 was found to be 8.98. The compound also gave a concentration for half-maximal inhibition (IC50) against Thromboxane-A synthase of 37 nM. In assay [1], `O=C(O)CCc1cc(CCNS(=O)(=O)c2ccc(F)cc2)cc(Cc2cccnc2)c1` registered a pA2 of 8.9. In addition, the 50% inhibitory concentration (IC50) against Thromboxane-A synthase is 20 nM. For the compound `O=C(O)CCn1cc(Cn2ccnc2)c2cc(NS(=O)(=O)c3ccc(F)cc3)ccc21`, the pA2 in assay [1] turned out to be 8.2.

Compound `CC(C)(C)CS(=O)(=O)NCCc1cc(CCC(=O)O)cc(Cc2cccnc2)c1` displayed a pA2 in assay [1] of 8.1. On Thromboxane-A synthase, this compound gave an IC50 of 39 nM. Consider `O=C(O)CCc1cc(CCNS(=O)(=O)Nc2ccc(Cl)cc2)cc(Cc2cccnc2)c1`, for which the pA2 in assay [1] is 8.32. This compound registered an IC50 on Thromboxane-A synthase of 38 nM. With `CN(CCc1cc(CCC(=O)O)cc(Cc2cccnc2)c1)S(=O)(=O)c1ccc(Cl)cc1`, the pA2 in assay [1] amounted to 6.78. The compound further displayed an IC50 on Thromboxane-A synthase of 54 nM. For the compound `O=C(O)CCc1cc(CCCS(=O)(=O)c2ccccc2)cc(Cc2cccnc2)c1`, the pA2 in assay [1] was found to be 7.8. Moreover, at Thromboxane-A synthase, the half-inhibitory concentration (IC50) stood at 27 nM. `O=C(O)CCn1cc(Cc2cccnc2)c2cc(NS(=O)(=O)c3ccc(F)cc3)ccc21` came in with a pA2 in assay [1] of 8.85. As to `CN(C)S(=O)(=O)NCCc1cc(CCC(=O)O)cc(Cc2cccnc2)c1`, the pA2 in assay [1] was found to be 7.69. The same compound registered an IC50 against Thromboxane-A synthase of 22 nM. The compound `CC(c1cccnc1)c1cc(CCNS(=O)(=O)c2ccc(Cl)cc2)cc(CCC(=O)O)c1` (configuration not stated) displayed a pA2 in assay [1] of 10.2. Same read-out and setting: in the case of `O=C(O)CCc1cc(CCNS(=O)(=O)c2ccc(Cl)cc2)cc(Cc2cccnc2)c1` it was 9.39; in that of `C=C(c1cccnc1)c1cc(CCNS(=O)(=O)c2ccc(Cl)cc2)cc(CCC(=O)O)c1`, 10; in that of `O=C(O)CCc1cc(CCNS(=O)(=O)c2ccc(Cl)cc2)cc(Oc2cccnc2)c1`, 9.4.

A word on the pA2: it is the negative logarithm of the molar antagonist concentration that doubles the agonist concentration needed for the same response. Read a low pA2 as lower antagonist potency. Usually IC50 stands for the midpoint of a concentration-inhibition curve.
